Screens as filed in PubChem BioAssay.
KCNK3 inh = human KCNK3 channel inhibition, primary screen; AID 602410; B-score at 10 µM; CHO-KCNK3 thallium flux, FluxOR fluorescence; active compounds read low; 340,000 compounds, 0.84% hits; O14649;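 active means B-score under library mean minus 4 SD, starting fluorescence ratio at most library mean plus 5 SD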;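 further: more negative B-score means stronger inhibition of thallium flux through KCNK3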
KCNK9 block = human KCNK9 channel inhibition; 310,000 compounds, 1.2% hits; Q9NPC2; HEK293 KCNK9, FluxOR thallium flux fluorescence; active compounds read low; AID 488922; B-score at 10 µM;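 active means ratio B-score over 3 SD below the library mean, with starting fluorescence within 5 SD of its mean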;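 further: negative B-score means less thallium flux so channel inhibition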
KCNQ1 pot = human KCNQ1 channel potentiation or activation | P51787 | CHO-K1 KCNQ1, thallium flux FluxOR fluorescence; active compounds read high | B-score at 10 µM | 310,000 compounds, 0.35% hits | AID 2648;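 active means fluorescence ratio B-score, a plate-corrected score, at least three library SD, with initial intensity B-score within 5 SD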
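Assay system: CHO-K1 cells stably expressing KCNQ1; Medium: assay buffer with matched DMSO; Also added: K+/Tl+ depolarizing stimulus; Dosing: single dose; Timing: dye 90 min, compound 20 min, room temperature; Measured by: kinetic FluxOR thallium fluorescence, 10-s 1-Hz baseline, 110-s post-stimulus read; Read-out: peak-minus-minimum fluorescence over initial fluorescence, negative-control normalized, B-scored.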
hERG protect = compounds protecting human hERG from proarrhythmic drug block; CHO-hERG, FluxOR thallium flux, dofetilide IC70 present; AID 1511; activation (rescue from dofetilide block), less the hit threshold, % at 10 µM; 310,000 compounds, 0.51% hits;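 active means activation above the mean of controls blocked by dofetilide plus 5 SD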;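 further: thallium influx through hERG after potassium depolarization seen as dye fluorescence rise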
KCNQ1 inh = blocks the human KCNQ1 potassium channel. P51787. CHO-K1 KCNQ1, FluxOR thallium flux fluorescence; active compounds read high. 310,000 compounds, 1.3% hits. B-score at 10 µM;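 active means compounds whose thallium flux B-score, printed positive for inhibition, exceeds three library SD while starting fluorescence stays within three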;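 further: channel opened by potassium depolarization with thallium stimulus after 20 min compound exposure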
Kir21 inh = Kir2.1 (mouse) channel inhibition; P35561; HEK293-Kir2.1, FluxOR thallium flux fluorescence; active compounds read low; B-score at 10 µM; 310,000 compounds, 0.85% hits; AID 1672;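 active means fluorescence ratio B-score at or below minus 3 SD of library scores, with starting-brightness B-score within 2 SD, cut at about -4.2 in these data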;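 further: channel flux triggered by added potassium and thallium sulfate stimulus; B-score of peak minus minimum fluorescence over baseline after thallium stimulus; more negative B-score means stronger Kir2.1 block with less thallium influx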
KCNQ1 block val = human KCNQ1 channel inhibition, validation assay; AID 588353; shares compounds with KCNQ1 inh; 1,600 compounds, 93% hits; inhibition, % at 10 µM; KCNQ1 cell line, FluxOR thallium flux fluorescence;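 active means primary screen active, with duplicate mean exceeding buffer control mean plus 3 SD of buffer wells, cut at about 28% in these data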
CHO Tl flux = activity in parental CHO cells lacking KCNQ1; fluorescence ratio (Tl flux) at 10 µM; parental CHO-K1, FluxOR thallium flux fluorescence ratio; active compounds read low; zero means no signal rise above baseline; AID 588366; shares compounds with KCNQ1 inh; 1,600 compounds, 21% hits;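 active means mean of duplicate thallium-flux fluorescence ratios in parental host cells more than 5 SD below the buffer control mean, cut at about 0.38 in these data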;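 further: ratio is peak minus minimum fluorescence divided by baseline fluorescence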
KCNQ1 APC inh = confirmation of human KCNQ1 potassium channel inhibitors by electrophysiology | shares compounds with KCNQ1 inh | KCNQ1-CHO cells, automated patch clamp current | calls only at 10 µM | 490 compounds, 20% hits;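 active means KCNQ1 current drop exceeding 3 SD of negative control wells, seen in both duplicate runs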;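 further: steady state current during a 2 s step from -80 to +40 mV; negative values mean current inhibition and positive values mean potentiation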
KCNQ2 spec = selectivity of KCNQ1 inhibitors: inhibition of rat KCNQ2 channel; shares compounds with KCNQ1 inh; KCNQ2 cells, FluxOR thallium flux fluorescence; inhibition, % at 10 µM; 1,600 compounds, 71% hits; AID 651746;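 active means mean percent inhibition of the KCNQ2 thallium signal more than 5 SD above the buffer-only control wells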;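 further: KCNQ2 expressed in CHO cells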
KCNQ1-KCNE1 inh = KCNQ1 inhibitor that also blocks human KCNQ1/KCNE1 channel; shares compounds with KCNQ1 inh; KCNQ1/KCNE1 cells, FluxOR thallium flux fluorescence; 1,600 compounds, 77% hits; AID 652147; inhibition, % at 10 µM;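 active means mean percent inhibition of duplicate wells above the buffer-only control mean plus 3 SD of those controls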
Target sequence (P51787 whole entry, looked up): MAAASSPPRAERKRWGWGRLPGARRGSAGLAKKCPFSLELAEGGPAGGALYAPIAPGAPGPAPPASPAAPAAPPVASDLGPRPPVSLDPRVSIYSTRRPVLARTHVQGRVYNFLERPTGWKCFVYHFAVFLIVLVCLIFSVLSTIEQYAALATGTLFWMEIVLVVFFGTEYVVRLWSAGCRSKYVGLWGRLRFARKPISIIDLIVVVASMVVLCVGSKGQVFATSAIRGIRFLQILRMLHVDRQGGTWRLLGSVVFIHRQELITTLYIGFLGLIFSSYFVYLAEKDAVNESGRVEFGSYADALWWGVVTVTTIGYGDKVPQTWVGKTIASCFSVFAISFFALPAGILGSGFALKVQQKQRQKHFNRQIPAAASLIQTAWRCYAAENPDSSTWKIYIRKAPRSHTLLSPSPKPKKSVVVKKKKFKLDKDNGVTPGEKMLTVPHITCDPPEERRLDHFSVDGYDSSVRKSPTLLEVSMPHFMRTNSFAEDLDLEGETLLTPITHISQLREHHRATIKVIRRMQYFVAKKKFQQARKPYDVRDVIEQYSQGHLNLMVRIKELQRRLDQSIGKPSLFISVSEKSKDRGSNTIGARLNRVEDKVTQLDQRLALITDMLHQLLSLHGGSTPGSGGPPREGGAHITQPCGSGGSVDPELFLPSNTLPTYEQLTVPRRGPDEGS
Hits are given with their value; – = inactive; · = no result given; + = active, no number. This is a sample that favours compounds with a hit; in the whole collection about 3.8% have one here.

SMILES | KCNK3 inh | KCNK9 block | KCNQ1 pot | hERG protect | KCNQ1 inh | Kir21 inh | KCNQ1 block val | CHO Tl flux | KCNQ2 spec | KCNQ1-KCNE1 inh | others
CN(C)N1C(N)=C(C#N)C(c2ccccc2)C2=C1CC(C)(C)CC2=O (stereo unspecified) | – | – | – | – | – | – | · | · | · | ·
COc1ccc(-c2nc(-c3ccc(NC(=O)c4ccncc4)cc3)no2)cc1OC | – | – | – | – | 12 | – | – | – | 71% | –
Cc1nn(C)c(C)c1NC(=O)Nc1ccc(Cl)c(Cl)c1 | – | – | – | – | 6 | – | 77 | – | – | 76%
O=C(Nc1nc(-c2ccccc2)cs1)c1ccccc1NS(=O)(=O)c1ccc(F)cc1 | – | – | – | – | 10 | – | 105 | 0.33 | – | 151%
COc1ccc(C2Nc3ccccc3C(=O)N2Cc2ccco2)cc1CN1C(=O)c2ccccc2C1=O (stereo unspecified) | – | – | – | – | – | – | · | · | · | ·
N#Cc1cc2c(nc1SCC1COc3ccccc3O1)CCC2 (stereo unspecified) | – | – | – | – | 8 | – | 106 | – | 99% | 124%
CC(C)Nc1nnc(SC(C)C(=O)Nc2ccc(N3CCOCC3)cc2)s1 (stereo unspecified) | – | · | · | · | · | · | · | · | · | ·
Cc1csc2ncnc(N3CCN(S(=O)(=O)c4cccc(C(F)(F)F)c4)CC3)c12 | – | – | – | – | 19 | – | 134 | – | 113% | 130% | KCNQ1 APC inh=–
N#Cc1nc(Cc2cccc3ccccc23)oc1N1CCOCC1 | – | – | – | – | – | – | · | · | · | ·
CCN1CCN(c2nc(-c3ccccc3)c3ccccc3n2)CC1 | – | – | – | – | – | – | · | · | · | ·
COc1ccc2noc3c2c1C(=O)c1ccccc1-3 | – | – | – | – | 23 | – | + | 0.0045 | – | –
O=C(O)C1CC=CCC1C(=O)Nc1ccc2c(c1)CCC2 (stereo unspecified) | – | – | – | – | 6 | – | – | – | – | –
Cc1ccc(S(=O)(=O)N2CCN(CC(=O)N3CCOCC3)CC2)cc1 | – | – | – | – | – | – | · | · | · | ·
COc1ccc(N/C=C2\CCc3ccccc3C2=O)cc1 | – | – | – | – | 6 | – | 50 | – | 112% | 114%
Oc1ccc(-c2nc3ccccc3nc2-c2ccccc2)cc1 | – | – | – | – | 7 | – | 84 | 0.38 | 71% | 110%
O=C(COc1ccc(Br)cc1CO)Nc1ccccc1F | – | – | – | – | – | – | · | · | · | ·
CCOc1ccc(C2CC(c3cccc(OC)c3OC)n3nnnc3N2)cc1Cl (stereo unspecified) | – | – | – | – | 7 | – | – | – | 59% | –
CCc1oc2ccccc2c1C(=O)c1cc(Br)c(O)c(Br)c1 | – | – | – | – | 9 | – | 77 | – | – | 43%
CC(NC(=O)COC(=O)c1cc(Cl)ccc1O)C1CC2CCC1C2 (stereo unspecified) | – | · | · | · | · | · | · | · | · | ·
COc1ccccc1CN(C)C(=O)c1cnc(C)cn1 | – | – | – | – | – | – | · | · | · | ·
CN1/C(=C\C=C2/SC(=S)N(CC(=O)O)C2=O)C(C)(C)c2ccccc21 | – | – | – | – | 24 | – | + | 0.044 | – | –
CN(CC(=O)Nc1cccc(F)c1)C(=O)c1cn(-c2ccccc2)nc1-c1ccccc1 | – | – | – | – | 8 | – | 74 | – | 74% | 93%
O=C(O)c1cccnc1SC1CC(=O)N(c2cccc(C(F)(F)F)c2)C1=O (stereo unspecified) | – | – | – | – | – | – | · | · | · | ·
CC(C)(C)c1nc(N2CCN(C(=O)c3ccco3)CC2)c2nnn(Cc3ccccc3)c2n1 | – | – | – | – | 7 | – | 118 | – | 105% | 132% | KCNQ1 APC inh=–
CCC(C(=O)OC)n1cnc2scc(-c3ccc(C)c(C)c3)c2c1=O (stereo unspecified) | – | – | – | – | 7 | – | 52 | – | 61% | –
SMILES | KCNK3 inh | KCNK9 block | KCNQ1 pot | hERG protect | KCNQ1 inh | Kir21 inh | KCNQ1 block val | CHO Tl flux | KCNQ2 spec | KCNQ1-KCNE1 inh | others
C[C@H]1CC[C@H]2C(=O)N3[C@H](c4cccc(N5CCCC5=O)c4)[C@@H](C)CC[C@H]3C(=O)N2[C@@H]1c1cccc(N2CCCC2=O)c1 | · | – | – | – | – | – | · | · | · | ·
COc1ccc(C(=O)C2CCCN(Cc3cccn3-c3ccc(Cl)cn3)C2)c(OC)c1 (stereo unspecified) | – | – | – | – | 11 | – | 82 | – | 85% | –
CN(C)c1nc2c(c(N)nn2-c2ccc(Cl)cc2)c(=O)o1 | – | – | – | – | – | – | · | · | · | ·
CCc1nnc(NS(=O)(=O)c2ccc(NC(=O)c3ccc(Cl)cc3)cc2)s1 | – | – | – | – | – | – | · | · | · | ·
O=C(O)CSc1ccccc1C(=O)O | – | – | – | – | – | – | · | · | · | ·
COc1cc(NC(=O)c2ccnnc2)cc(C(=O)Nc2cccc(C(F)(F)F)c2)c1 | – | – | – | – | 9 | – | 92 | – | 111% | 117%
Cn1c(=O)c2[nH]c(-c3ccccc3Cl)c(O)c2n(C)c1=O | – | – | – | – | 6 | – | 82 | – | – | 98%
Cc1ccc2c(c1)C(=O)C(=O)N2c1ccc(Cl)cc1 | – | · | · | · | · | · | · | · | · | ·
O=C(COC(=O)CCc1ccc(S(=O)(=O)N2CCOCC2)cc1)NC1CCCCCC1 | – | – | – | – | – | – | · | · | · | ·
O=C(NC12CC3CC(CC(C3)C1)C2)c1ccccc1 | – | – | – | – | – | – | · | · | · | ·
O=S(=O)(Nc1cccc2ccccc12)c1ccccc1 | – | – | – | – | – | – | · | · | · | ·
CC(=O)c1cccc(NC(=O)COc2ccc3oc(=O)cc(C)c3c2)c1 | – | – | – | – | – | – | · | · | · | ·
COc1cccc(/C=N/Nc2nc3ccccc3n3cnnc23)c1O | – | – | – | – | – | – | · | · | · | ·
Cc1cc(C)n(Cc2ccccc2F)c(=O)c1C#N | – | – | – | – | – | – | · | · | · | ·
Cc1ccc(-c2nnn(C(C)C(=O)N3c4ccccc4CCc4ccccc43)n2)cc1 (stereo unspecified) | – | – | – | – | 6 | – | 135 | – | 92% | 162% | KCNQ1 APC inh=–
Cc1ccc(C(=O)Nc2cccc(O)c2)cc1S(=O)(=O)N1CCCCCC1 | – | – | – | – | – | – | · | · | · | ·
